The source of these data is ChEMBL document CHEMBL2146419, “Effects of polyphenol compounds on influenza A virus replication and definition of their mechanism of action” (Bioorg Med Chem, 2012).

Data set [1] deals with Influenza A virus. Nature of the data set: Antiviral activity against Influenza virus A/Puerto Rico/8/34 H1N1 infected in dog MDCK cells incubated at 8 hrs post-infection measured after 24 hrs by hemagglutininating unit assay relative to control. The settings on record: A/Puerto Rico/8/1934(H1N1). In kind it is functional, organism-based. Summed up: (§1)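 Treatment of PR8-infected MDCK cells started at 2, 4, 6 or 8 h p.i. and compound stayed in the medium through 24 h p.i. Virus yield in the supernatant was read by HAU at 24 h p.i. as a percentage of DMSO-treated control infected cells. Means of two experiments, each in duplicate.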

The subject of data set [2] is MDCK. Nature of the data set: Cytotoxicity against dog MDCK cells assessed as modification of cell multiplication rate incubated for 24 hrs followed by compound wash out measured after 24 hrs by cell counting analysis. Type of data set: cell-based, Canis lupus familiaris. Summed up: (§2)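 Confluent MDCK monolayers plated at 2×10^5/ml were treated after 24 h with compound at 5–40 μg/ml and incubated a further 24 h. Assessed by microscopic examination of morphology, Trypan blue exclusion for viability, and cell counts for multiplication rate.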

Data set [3] concerns the target T1, Protein kinase C (PKC) (Homo sapiens) (UniProt O94806+P41743+P17252+P05129+Q05655+P05771+Q05513+Q02156+P24723+Q15139+Q04759). Nature of the data set: Inhibition of PKC-mediated JNK phosphorylation in human NCI-H292 cells infected with Influenza virus A/Puerto Rico/8/34 H1N1 measured at 6 hrs post-infection by immunoblotting analysis. Type of data set: cell-based. Summed up: (§3)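 NCI-H292 cells, mock- or PR8-infected at 1 M.O.I., were treated and lysed 6 h p.i. Lysates were run on 10% SDS–PAGE and blotted with rabbit anti-phospho-PKD, -ERK1/2, -p38MAPK or -JNK antibodies. Membranes were then stripped and reprobed for the corresponding total proteins.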
On the technique in general: Immunoblotting shows a protein as a band on a membrane.

The subject of data set [4] is Influenza A virus. Nature of the data set: Antiviral activity against Influenza virus A/Puerto Rico/8/34 H1N1 infected in dog MDCK cells incubated at 2 hrs post-infection measured after 24 hrs by hemagglutininating unit assay relative to control. In kind it is functional, A/Puerto Rico/8/1934(H1N1). Summed up:
as §1

In data set [5] the test system is Influenza A virus. Nature of the data set: Antiviral activity against Influenza virus A/Puerto Rico/8/34 H1N1 infected in dog MDCK cells incubated for 1 hr prior to infection by hemagglutininating unit assay. Type of data set: functional, organism-based. The settings on record: A/Puerto Rico/8/1934(H1N1). Summed up: (§4)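 Timing variants, each read by HAU of virus yield from MDCK cells: PR8 stock preincubated 1 h with compound before infection; compound present only during the 1 h adsorption; or cells pretreated overnight with washout just before viral challenge.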

Data set [6] concerns Influenza A virus. Nature of the data set: Antiviral activity against Influenza virus A/Puerto Rico/8/34 H1N1 infected in dog MDCK cells incubated at 4 hrs post-infection measured after 24 hrs by hemagglutininating unit assay relative to control. Type of data set: functional, A/Puerto Rico/8/1934(H1N1). Summed up: as §1
In data set [7] the test system is Influenza A virus. Nature of the data set: Antiviral activity against Influenza virus A/Puerto Rico/8/34 H1N1 infected in dog MDCK cells incubated at 6 hrs post-infection measured after 24 hrs by hemagglutininating unit assay relative to control. In kind it is functional, organism-based. As to conditions: A/Puerto Rico/8/1934(H1N1). Summed up: as §1
For data set [8], the target named is T1, Protein kinase C (PKC) (Homo sapiens). Nature of the data set: Inhibition of PKC-mediated ERK2 phosphorylation in human NCI-H292 cells infected with Influenza virus A/Puerto Rico/8/34 H1N1 measured at 6 hrs post-infection by immunoblotting analysis. In kind it is cell-based. Summed up:
as §3

The target is the same in data set [9]. Nature of the data set: Inhibition of PKC-mediated p38MAPK phosphorylation in human NCI-H292 cells infected with Influenza virus A/Puerto Rico/8/34 H1N1 measured at 6 hrs post-infection by immunoblotting analysis. In kind it is cell-based. Summed up:
as §3

The subject of data set [10] is MDCK. Nature of the data set: Cytotoxicity against dog MDCK cells assessed as morphological alterations incubated for 24 hrs followed by compound wash out measured after 24 hrs by microscopic analysis. In kind it is cell-based, Canis lupus familiaris. Summed up: as §2
For data set [11], the target named is T1, Protein kinase C (PKC) (Homo sapiens). Nature of the data set: Inhibition of PKC-mediated PKD phosphorylation in human NCI-H292 cells infected with Influenza virus A/Puerto Rico/8/34 H1N1 measured at 6 hrs post-infection by immunoblotting analysis. Type of data set: cell-based. Summed up:
as §3

The subject of data set [12] is MDCK. Nature of the data set: Inhibition of PKC/p38MAPK-mediated nuclear-cytoplasmic viral nucleoprotein export in dog MDCK cells infected with Influenza virus A/Puerto Rico/8/34 H1N1 assessed as increase in nucleoprotein level in nucleus measured at 8 hrs post-infection by Western blot analysis. The settings on record: Canis lupus familiaris. Type of data set: cell-based. Summed up:
(§5)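 Cytosolic and nuclear extracts from treated and untreated infected MDCK cells were run on SDS-PAGE and immunoblotted with anti-NP antibodies. Blots were stripped and reprobed for α-tubulin (cytosol) or lamin A/C (nucleus). Densitometry is given as the NP/tubulin or NP/lamin ratio; one representative experiment of three.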

For data set [13], the system named is Influenza A virus. Nature of the data set: Downregulation of HA protein expression in Influenza virus A/Puerto Rico/8/34 H1N1 infected in dog MDCK cells measured at 24 hrs post-infection. Type of data set: functional, organism-based. As to conditions: A/Puerto Rico/8/1934(H1N1). Summed up:
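PR8-infected MDCK cells, untreated or treated, were lysed at 24 h. Homogenates were run on 12% gels under reducing conditions, blotted to nitrocellulose and probed with goat polyclonal anti-influenza antibodies. Densitometry was expressed as the ratio of each viral protein to actin, relative to untreated infected cells.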

Data set [14] deals with MDCK. Nature of the data set: Restoration of GSH level in dog MDCK cells infected with Influenza virus A/Puerto Rico/8/34 H1N1 assessed as impairment of viral protein localization on plasma membrane measured at 24 hrs post-infection by immunofluorescence assay. The settings on record: Canis lupus familiaris. In kind it is functional, cell-based.
Data set [15] has as its system Influenza A virus. Nature of the data set: Antiviral activity against Influenza virus A/Puerto Rico/8/34 H1N1 infected in dog MDCK cells incubated at 1 hr post-infection measured after 24 hrs by hemagglutininating unit assay. Type of data set: functional, organism-based. The settings on record: A/Puerto Rico/8/1934(H1N1). Summed up: (§6)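 MDCK cells infected with PR8; 1 h after adsorption they were washed, and compound (5–20 μg/ml) or DMSO was added and kept on throughout. Virus released into the supernatant was titrated by HAU assay 24 h p.i. Yield is a percentage of control infected cells given 0.02% DMSO. Means of four experiments, each in duplicate.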

The test system of data set [16] is Influenza A virus. Nature of the data set: Antiviral activity against Influenza virus A/Puerto Rico/8/34 H1N1 infected in dog MDCK cells incubated overnight prior to infection followed by compound washout by hemagglutininating unit assay. In kind it is functional, organism-based. The settings on record: A/Puerto Rico/8/1934(H1N1). Summed up:
as §4

Data set [17] deals with MDCK. Nature of the data set: Cytotoxicity against dog MDCK cells assessed as loss of cell viability incubated for 24 hrs followed by compound wash out measured after 24 hrs by trypan blue exclusion assay. Type of data set: cell-based, Canis lupus familiaris. Summed up: as §2
The test system of data set [18] is MDCK. Nature of the data set: Inhibition of PKC/p38MAPK-mediated nuclear-cytoplasmic viral ribonucleoprotein export in dog MDCK cells infected with Influenza virus A/Puerto Rico/8/34 H1N1 measured at 8 hrs post-infection by inmmunofluorescence. Type of data set: cell-based. The settings on record: Canis lupus familiaris. Summed up: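 MDCK cells were infected with PR8 at 1 M.O.I. for single-cycle replication. At 8 h p.i. cells were fixed, permeabilized and stained with DAPI, then with anti-NP primary and FITC-conjugated secondary antibody. NP localization was assessed by fluorescence microscopy.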

Data set [19] concerns Influenza A virus. Nature of the data set: Antiviral activity against Influenza virus A/Puerto Rico/8/34 H1N1 infected in dog MDCK cells assessed as inhibition of viral replication at 20 ug/mL incubated at 1 hr post-infection measured after 24 hrs by hemagglutininating unit assay relative to control. Type of data set: functional. The settings on record: A/Puerto Rico/8/1934(H1N1). Summed up:
as §6

Data set [20] relates to MDCK. Nature of the data set: Inhibition of PKC/p38MAPK-mediated nuclear-cytoplasmic viral nucleoprotein export in dog MDCK cells infected with Influenza virus A/Puerto Rico/8/34 H1N1 assessed as decrease in nucleoprotein level in cytoplasm measured at 8 hrs post-infection by Western blot analysis. Type of data set: cell-based. As to conditions: Canis lupus familiaris. Summed up:
as §5

Data set [21] has as its system MDCK. Nature of the data set: Restoration of GSH level in dog MDCK cells infected with Influenza virus A/Puerto Rico/8/34 H1N1 assessed as viral protein localization on peri-nuclear zone measured at 24 hrs post-infection by immunofluorescence assay. In kind it is functional, cell-based. The settings on record: Canis lupus familiaris.
Data set [22] has as its target T1, Protein kinase C (PKC) (Homo sapiens). Nature of the data set: Inhibition of PKC-mediated ERK1 phosphorylation in human NCI-H292 cells infected with Influenza virus A/Puerto Rico/8/34 H1N1 measured at 6 hrs post-infection by immunoblotting analysis. Type of data set: cell-based. Summed up: as §3
In data set [23] the test system is Influenza A virus. Nature of the data set: Antiviral activity against Influenza virus A/Puerto Rico/8/34 H1N1 infected in dog MDCK cells incubated for 1 hr post-infection followed by compound washout by hemagglutininating unit assay. In kind it is functional, organism-based. As to conditions: A/Puerto Rico/8/1934(H1N1).

Activity calls are given as the source filed them. No cut-off for these calls is given here.

For `O=C1/C(=C/c2ccc(O)c(O)c2)COC/C1=C\c1ccc(O)c(O)c1`, the result in the data set with Influenza A virus [1], with Influenza A virus [5], in the data set on Influenza A virus [16] and with Influenza A virus [23] was inactive. In addition, the Activity entry in the data set on MDCK [2] is “Non-toxic”; in the data set on Influenza A virus [4], 79%; with Influenza A virus [6], 79%; in the data set on MDCK [10], “Non-toxic”; in the data set with Influenza A virus [15], “Dose-dependent effect”; in the data set with MDCK [17], “Non-toxic”. Moreover, the inhibition result (in [3]; in data set [9]; in data set [11]; with MDCK [12]; in the data set with MDCK [18]; in the data set with MDCK [20]) was “Active” throughout. For the same molecule, the result with Influenza A virus [7], in the data set with Influenza A virus [13], in the data set with MDCK [14] and in the data set with MDCK [21] was Active. In addition, the inhibition result in data set [8] and in data set [22] was “inactive” in each case. The inhibition – broadly, the percentage by which the read-out fell short of the control – at 20 µg/mL in the data set on Influenza A virus [19] came out at 75%.

For `O=C(/C=C/c1ccc(O)cc1)c1ccc(O)cc1O` [ISOLIQUIRITIGENIN], the result with Influenza A virus [1], in the data set on Influenza A virus [5], in the data set on Influenza A virus [16] and with Influenza A virus [23] was inactive. In addition, the Activity entry in the data set on MDCK [2] is “Non-toxic”; in the data set with Influenza A virus [4], 79%; in the data set with Influenza A virus [6], 79%; in the data set with MDCK [10] it was “Non-toxic”; with Influenza A virus [15], “Dose-dependent effect”; in the data set on MDCK [17], “Non-toxic”. Moreover, the inhibition entry (in [3]; in [9]; in data set [11]; in the data set with MDCK [12]; with MDCK [18]; with Influenza A virus [19]) was “Active” each time. Further, in the data set on MDCK [20], the inhibition result is “Active”. The result with Influenza A virus [7], in the data set on Influenza A virus [13], in the data set with MDCK [14] and in the data set on MDCK [21] was Active. Further, the inhibition entry in data set [8] and in [22] was “inactive” throughout.
